Reference: ChEMBL document CHEMBL1143122, “Novel analogs of D-e-MAPP and B13. Part 1: synthesis and evaluation as potential anticancer agents” (Bioorg Med Chem, 2008)

Experiments:
U-251 = assay: Antiproliferative activity against human U251 cells after 48 hrs; format: functional; conditions: U-251, 48 h
Method in brief: (§1)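 NCI 60-cell-line screen. Lines grown in RPMI 1640 with 5% fetal bovine serum and 2 mM L-glutamine, plated at 5,000–40,000 cells/well according to doubling time, left 24 h at 37 °C in 5% CO2. Drug stocks in DMSO at 400-fold the top final concentration. Five 10-fold dilutions, 10−4 to 10−8 M, incubated 48 h. Growth read spectrophotometrically as net protein; GI50 taken as 50% reduction.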

OVCAR-5 = assay: Antiproliferative activity against human OVCAR5 cells after 48 hrs; format: functional; conditions: OVCAR-5, 48 h
Method in brief: (§2)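 NCI 60-cell screen. Cells were grown in RPMI 1640 with 5% FBS and 2 mM L-glutamine, then plated at 5,000–40,000 cells/well according to doubling time and preincubated for 24 h at 37 °C in 5% CO2. Compounds were dissolved in DMSO at 400× the top final concentration and tested at five 10-fold dilutions from 10−4 to 10−8 M for 48 h. Growth was read spectrophotometrically; GI50 is 50% net protein reduction.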

M14 = assay: Antiproliferative activity against human M14 cells after 48 hrs; format: functional; conditions: M14, 48 h; method in brief: as §2
Hs-578T = assay: Antiproliferative activity against human HS578T cells after 48 hrs; format: functional; method in brief: as §2
MDA-MB-231 = assay: Antiproliferative activity against human MDA-MB-231 cells after 48 hrs; format: functional; conditions: MDA-MB-231, 48 h; method in brief: as §2
NCI-H322M = assay: Antiproliferative activity against human NCI-H322M cells after 48 hrs; format: functional; method in brief: as §2
A549 = assay: Antiproliferative activity against human A549 cells after 48 hrs; format: functional; conditions: A549, 48 h; method in brief: as §2
SK-MEL-28 = assay: Antiproliferative activity against human SKMEL28 cells after 48 hrs; format: functional; conditions: SK-MEL-28, 48 h; method in brief: as §2
MCF7 = assay: Antiproliferative activity against human MCF7 cells after 48 hrs; format: functional, cell-based; conditions: MCF7, 48 h
OVCAR-3 = assay: Antiproliferative activity against human OVCAR-3 cells after 48 hrs; format: functional; conditions: OVCAR-3, 48 h; method in brief: as §2
DU-145 = assay: Antiproliferative activity against human DU145 cells after 48 hrs; format: functional; conditions: DU-145, 48 h; method in brief: as §2
COLO 205 = assay: Antiproliferative activity against human COLO205 cells after 48 hrs; format: functional; conditions: COLO 205, 48 h; method in brief: as §2
OVCAR-4 = assay: Antiproliferative activity against human OVCAR4 cells after 48 hrs; format: functional; conditions: OVCAR-4, 48 h; method in brief: as §2
MOLT-4 = assay: Antiproliferative activity against human MOLT4 cells after 48 hrs; format: functional; conditions: MOLT-4, 48 h; method in brief: as §2
MDA-MB-435 = assay: Antiproliferative activity against human MDA-MB-435 cells after 48 hrs; format: functional; method in brief: as §2
RPMI-8226 = assay: Antiproliferative activity against human RPMI8226 cells after 48 hrs; format: functional; conditions: RPMI-8226, 48 h; method in brief: as §2
RXF 393 = assay: Antiproliferative activity against human RXF393 cells after 48 hrs; format: functional; conditions: RXF 393, 48 h; method in brief: as §2
BT-549 = assay: Antiproliferative activity against human BT549 cells after 48 hrs; format: functional; conditions: BT-549, 48 h; method in brief: as §2
NCI-H23 = assay: Antiproliferative activity against human NCI-H23 cells after 48 hrs; format: functional; conditions: NCI-H23, 48 h; method in brief: as §2
SF-539 = assay: Antiproliferative activity against human SF539 cells after 48 hrs; format: functional; conditions: SF-539, 48 h; method in brief: as §2
SF-268 = assay: Antiproliferative activity against human SF268 cells after 48 hrs; format: functional; conditions: SF-268, 48 h; method in brief: as §2
HT-29 = assay: Antiproliferative activity against human HT29 cells after 48 hrs; format: functional; conditions: HT-29, 48 h; method in brief: as §2
T47D = assay: Antiproliferative activity against human T47D cells after 48 hrs; format: functional; method in brief: as §1
[1] = Antiproliferative activity against human NCI-ADR-RES cells after 48 hrs; format: functional; method in brief: as §2
HCT-15 = assay: Antiproliferative activity against human HCT15 cells after 48 hrs; format: functional; conditions: Homo sapiens, HCT-15, 48 h; method in brief: as §2
SNB-19 = assay: Antiproliferative activity against human SNB19 cells after 48 hrs; format: functional; conditions: SNB-19, 48 h; method in brief: as §2
UO-31 = assay: Antiproliferative activity against human UO31 cells after 48 hrs; format: functional; conditions: UO-31, 48 h; method in brief: as §1
NCI-H226 = assay: Antiproliferative activity against human NCI-H226 cells after 48 hrs; format: functional; conditions: NCI-H226, 48 h; method in brief: as §2
SK-OV-3 = assay: Antiproliferative activity against human SKOV3 cells after 48 hrs; format: functional; conditions: SK-OV-3, 48 h; method in brief: as §2
UACC-257 = assay: Antiproliferative activity against human UACC257 cells after 48 hrs; format: functional; conditions: UACC-257, 48 h; method in brief: as §1
PC-3 = assay: Antiproliferative activity against human PC3 cells after 48 hrs; format: functional; conditions: PC-3, 48 h; method in brief: as §2
CAKI-1 = assay: Antiproliferative activity against human CAKI1 cells after 48 hrs; format: functional; conditions: CAKI-1, 48 h; method in brief: as §2
[2] = read-out: Log LC50 (the source's name) (converted)

## C[C@@H](NC(=O)CCCCCCCCCCCCCCC[n+]1ccccc1)[C@@H](O)c1ccccc1.[Br-]
U-251
  GI50: 1.41 µM
U-251; [2]
  CC50: 5.25 µM
U-251; read-out: Log TGI (converted)
  TGI: 2.75 µM
OVCAR-5
  GI50: 5.25 µM
OVCAR-5; [2]
  CC50: 50.1 µM
OVCAR-5; read-out: Log TGI (converted)
  TGI: 18.2 µM
M14
  GI50: 3.39 µM
  LC50: 8.32 µM
M14; read-out: Log TGI (converted)
  TGI: 3.89 µM
Hs-578T
  GI50: 1.78 µM
  LC50: 9.12 µM
Hs-578T; read-out: Log TGI (converted)
  TGI: 4.07 µM
MDA-MB-231
  GI50: 1.74 µM
  LC50 (50% lethal concentration): 7.59 µM
MDA-MB-231; read-out: Log TGI (converted)
  TGI: 3.63 µM
NCI-H322M
  GI50: 11 µM
NCI-H322M; [2]
  CC50: 49 µM
NCI-H322M; read-out: Log TGI (converted)
  TGI: 22.9 µM
A549
  GI50: 4.37 µM
A549; [2]
  CC50: > 100 µM
A549; read-out: Log TGI (converted)
  TGI: 43.7 µM
SK-MEL-28
  GI50: 1.7 µM
  LC50: 5.75 µM
SK-MEL-28; read-out: Log TGI (converted)
  TGI: 3.16 µM
MCF7
  GI50: 1.58 µM
  LC50: 8.51 µM
MCF7; read-out: Log TGI (converted)
  TGI: 3.72 µM
OVCAR-3
  GI50: 1.1 µM
OVCAR-3; read-out: Log TGI (converted)
  TGI: 2.4 µM
DU-145
  GI50: 3.47 µM
DU-145; [2]
  CC50: 49 µM
DU-145; read-out: Log TGI (converted)
  TGI: 15.1 µM
COLO 205
  GI50: 1.38 µM
COLO 205; read-out: Log TGI (converted)
  TGI: 3.02 µM
OVCAR-4
  GI50: 1.7 µM
  LC50: > 100 µM
OVCAR-4; read-out: Log TGI (converted)
  TGI: 5.37 µM
MOLT-4
  GI50: 2.51 µM
  LC50: 100 µM
MOLT-4; read-out: Log TGI (converted)
  TGI: 6.46 µM
MDA-MB-435
  GI50: 1.58 µM
MDA-MB-435; Homo sapiens, MDA-MB-435, 48 h
  GI50: 1.78 µM
  LC50: 5.5 µM
MDA-MB-435; Homo sapiens, MDA-MB-435, 48 h, read-out: Log TGI (converted)
  TGI: 2.95 µM
RPMI-8226
  GI50: 0.288 µM
RPMI-8226; [2]
  CC50: 5.13 µM
RPMI-8226; read-out: Log TGI (converted)
  TGI: 1.91 µM
RXF 393
  GI50: 4.57 µM
RXF 393; [2]
  CC50: 97.7 µM
RXF 393; read-out: Log TGI (converted)
  TGI: 24 µM
BT-549
  GI50: 0.0692 µM
  LC50: 3.39 µM
BT-549; read-out: Log TGI (converted)
  TGI: 1.07 µM
NCI-H23
  GI50: 2.95 µM
NCI-H23; [2]
  CC50: 56.2 µM
NCI-H23; read-out: Log TGI (converted)
  TGI: 11.7 µM
SF-539
  GI50: 2.04 µM
  LC50: > 100 µM
SF-539; read-out: Log TGI (converted)
  TGI: 5.5 µM
SF-268
  GI50: 1.66 µM
  LC50: 6.03 µM
SF-268; read-out: Log TGI (converted)
  TGI: 3.16 µM
HT-29
  GI50: 1.58 µM
  LC50: 7.59 µM
HT-29; read-out: Log TGI (converted)
  TGI: 3.47 µM
T47D
  GI50: 1.55 µM
T47D; [2]
  CC50: > 100 µM
T47D; read-out: Log TGI (converted)
  TGI: 6.46 µM
[1]
  GI50: 19.5 µM
  LC50: 85.1 µM
[1]; read-out: Log TGI (converted)
  TGI: 40.7 µM
HCT-15
  GI50: 17.8 µM
  LC50: 58.9 µM
HCT-15; read-out: Log TGI (converted)
  TGI: 32.4 µM
SNB-19
  GI50: 1.58 µM
SNB-19; read-out: Log TGI (converted)
  TGI: 3.09 µM
UO-31
  GI50: 19.1 µM
  LC50: 93.3 µM
UO-31; read-out: Log TGI (converted)
  TGI: 41.7 µM
NCI-H226
  GI50: 4.17 µM
NCI-H226; [2]
  CC50: > 100 µM
NCI-H226; read-out: Log TGI (converted)
  TGI: 22.9 µM
SK-OV-3
  GI50: 3.09 µM
SK-OV-3; [2]
  CC50: 60.3 µM
SK-OV-3; read-out: Log TGI (converted)
  TGI: 13.5 µM
UACC-257
  GI50: 1.58 µM
UACC-257; read-out: Log TGI (converted)
  TGI: 3.39 µM
PC-3
  GI50: 1.38 µM
  LC50: 15.1 µM
PC-3; read-out: Log TGI (converted)
  TGI: 3.98 µM
CAKI-1
  GI50: 1.38 µM
CAKI-1; [2]
  CC50: 66.1 µM
CAKI-1; read-out: Log TGI (converted)
  TGI: 30.2 µM
